The target in assay [1] is T1, Tyrosine-protein kinase ZAP-70 (Homo sapiens) (UniProt P43403).
T1 sequence (whole entry): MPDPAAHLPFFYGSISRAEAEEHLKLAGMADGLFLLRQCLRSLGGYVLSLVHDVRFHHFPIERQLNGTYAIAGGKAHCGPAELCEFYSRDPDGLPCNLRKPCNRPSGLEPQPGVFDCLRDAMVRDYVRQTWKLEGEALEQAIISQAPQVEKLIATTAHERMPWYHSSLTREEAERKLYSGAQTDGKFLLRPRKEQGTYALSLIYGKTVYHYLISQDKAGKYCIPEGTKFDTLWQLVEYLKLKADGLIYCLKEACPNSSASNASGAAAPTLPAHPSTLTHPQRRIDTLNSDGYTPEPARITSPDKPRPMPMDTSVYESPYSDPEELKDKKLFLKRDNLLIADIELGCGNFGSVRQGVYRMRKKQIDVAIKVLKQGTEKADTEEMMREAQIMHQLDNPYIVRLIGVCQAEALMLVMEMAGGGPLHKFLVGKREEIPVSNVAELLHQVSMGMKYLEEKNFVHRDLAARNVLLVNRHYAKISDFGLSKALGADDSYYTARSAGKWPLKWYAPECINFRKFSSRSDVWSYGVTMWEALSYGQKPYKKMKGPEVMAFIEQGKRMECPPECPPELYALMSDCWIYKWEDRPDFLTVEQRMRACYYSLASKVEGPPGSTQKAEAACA
The assay is described as follows: Residual activity of ZAP70 at 1 uM by microplate scintillation counting.

For assay [2], the target named is T2, Inhibitor of nuclear factor kappa-B kinase subunit alpha (Homo sapiens) (UniProt O15111).
T2 sequence (whole entry): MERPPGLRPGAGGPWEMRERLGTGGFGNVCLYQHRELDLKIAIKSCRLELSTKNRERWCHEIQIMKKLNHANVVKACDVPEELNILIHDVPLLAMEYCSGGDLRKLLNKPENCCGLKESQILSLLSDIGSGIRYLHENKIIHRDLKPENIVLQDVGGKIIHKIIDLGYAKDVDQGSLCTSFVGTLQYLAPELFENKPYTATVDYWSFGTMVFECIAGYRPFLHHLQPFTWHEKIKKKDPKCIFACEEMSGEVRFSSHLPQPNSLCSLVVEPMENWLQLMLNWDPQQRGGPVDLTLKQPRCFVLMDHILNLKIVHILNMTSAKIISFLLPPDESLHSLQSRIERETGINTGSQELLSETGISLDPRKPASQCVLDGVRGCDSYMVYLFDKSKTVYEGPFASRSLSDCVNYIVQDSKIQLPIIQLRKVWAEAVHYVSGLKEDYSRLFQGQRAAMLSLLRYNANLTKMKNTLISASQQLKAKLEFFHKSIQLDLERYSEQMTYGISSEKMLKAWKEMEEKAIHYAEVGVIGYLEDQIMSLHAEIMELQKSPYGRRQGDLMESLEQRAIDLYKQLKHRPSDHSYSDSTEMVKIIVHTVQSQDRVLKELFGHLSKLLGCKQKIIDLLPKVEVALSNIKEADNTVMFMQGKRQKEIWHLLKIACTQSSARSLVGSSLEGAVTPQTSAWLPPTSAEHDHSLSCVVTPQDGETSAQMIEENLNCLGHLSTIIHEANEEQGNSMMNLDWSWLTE
The assay can be described thus: Residual activity of IKKalpha at 10 uM by microplate scintillation counting.

The target of assay [3] is T3, Discoidin domain-containing receptor 2 (Homo sapiens) (UniProt Q16832).
T3 sequence (whole entry): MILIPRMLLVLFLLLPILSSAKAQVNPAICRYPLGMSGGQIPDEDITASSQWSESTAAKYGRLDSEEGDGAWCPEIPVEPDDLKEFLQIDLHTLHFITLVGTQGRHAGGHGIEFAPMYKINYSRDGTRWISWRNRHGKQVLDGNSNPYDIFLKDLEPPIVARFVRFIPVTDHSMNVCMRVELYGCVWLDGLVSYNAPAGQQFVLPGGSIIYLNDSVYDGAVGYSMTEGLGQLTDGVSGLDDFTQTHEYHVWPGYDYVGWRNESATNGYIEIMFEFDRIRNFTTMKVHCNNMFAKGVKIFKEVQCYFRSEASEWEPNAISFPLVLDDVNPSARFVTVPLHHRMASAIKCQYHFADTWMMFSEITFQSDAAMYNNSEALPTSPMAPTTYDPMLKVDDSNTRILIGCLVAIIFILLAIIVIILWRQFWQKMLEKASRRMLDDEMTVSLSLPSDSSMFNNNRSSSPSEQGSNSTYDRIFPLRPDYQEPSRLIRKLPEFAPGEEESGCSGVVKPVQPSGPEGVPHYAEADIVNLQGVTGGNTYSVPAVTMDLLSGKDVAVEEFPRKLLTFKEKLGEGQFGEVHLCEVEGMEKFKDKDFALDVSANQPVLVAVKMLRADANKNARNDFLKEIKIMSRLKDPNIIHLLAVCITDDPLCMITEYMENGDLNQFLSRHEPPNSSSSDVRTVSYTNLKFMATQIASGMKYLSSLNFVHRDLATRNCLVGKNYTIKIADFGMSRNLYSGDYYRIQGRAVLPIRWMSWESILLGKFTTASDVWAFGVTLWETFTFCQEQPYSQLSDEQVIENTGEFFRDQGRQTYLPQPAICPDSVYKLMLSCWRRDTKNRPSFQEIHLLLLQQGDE
The assay is described as follows: Residual activity of DDR2 at 0.1 uM by microplate scintillation counting.

Assay [4] addresses Protein kinase C eta type (Homo sapiens) (UniProt P24723). The assay is described as follows: Residual activity of PKCeta at 10 uM by microplate scintillation counting.
The target in assay [5] is CDK1/Cyclin A (Homo sapiens) (UniProt P06493+P20248). The assay can be described thus: Residual activity of CDK1/Cyclin A at 1 uM by microplate scintillation counting. The assay is classed as protein-complex assay.
CDK1/Cyclin A (Homo sapiens), sequence (P06493 whole entry, looked up): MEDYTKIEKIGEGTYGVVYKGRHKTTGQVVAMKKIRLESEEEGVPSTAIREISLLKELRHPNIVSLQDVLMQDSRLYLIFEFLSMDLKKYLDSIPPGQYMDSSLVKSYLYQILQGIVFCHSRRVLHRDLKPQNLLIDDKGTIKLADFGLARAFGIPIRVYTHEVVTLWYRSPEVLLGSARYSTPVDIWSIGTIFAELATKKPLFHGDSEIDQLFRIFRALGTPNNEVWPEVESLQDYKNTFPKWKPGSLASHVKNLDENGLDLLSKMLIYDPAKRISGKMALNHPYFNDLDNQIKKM
CDK1/Cyclin A (Homo sapiens), sequence (P20248 whole entry, looked up): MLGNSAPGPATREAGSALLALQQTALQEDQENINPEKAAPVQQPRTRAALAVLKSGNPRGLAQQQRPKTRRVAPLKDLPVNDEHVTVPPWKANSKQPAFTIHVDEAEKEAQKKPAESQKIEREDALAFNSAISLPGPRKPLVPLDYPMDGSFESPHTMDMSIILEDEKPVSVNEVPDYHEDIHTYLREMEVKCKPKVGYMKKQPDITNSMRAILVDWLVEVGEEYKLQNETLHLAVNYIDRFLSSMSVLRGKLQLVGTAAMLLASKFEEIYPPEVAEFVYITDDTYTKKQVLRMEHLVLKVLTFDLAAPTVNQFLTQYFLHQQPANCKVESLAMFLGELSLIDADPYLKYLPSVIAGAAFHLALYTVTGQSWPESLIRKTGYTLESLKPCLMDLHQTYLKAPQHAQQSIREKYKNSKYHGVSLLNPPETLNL
Assay [6] has as its target Vascular endothelial growth factor receptor 3 (Homo sapiens, UniProt P35916). The assay is described as follows: Inhibition of VEGFR3 by microplate scintillation counting. In outline:
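Radiometric FlashPlate assay using recombinant kinase (10–200 ng/well) with poly(Glu,Tyr)4:1 substrate. Buffer: 60 mM HEPES-NaOH pH 7.5, 3 mM MgCl2, 3 mM MnCl2, 3 µM orthovanadate, 1.2 mM DTT, PEG 20000, 1 µM [γ-33P]-ATP. Run 80 min at 30 °C, stopped with H3PO4, and 33P incorporation counted.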

The structures appear in SMILES notation.

The term residual activity denotes the signal under treatment as a percentage of the control signal. By IC50 is commonly meant the concentration that inhibits the measured activity by half. A low value points to greater potency.

Vascular endothelial growth factor receptor 3, sequence (P35916 whole entry): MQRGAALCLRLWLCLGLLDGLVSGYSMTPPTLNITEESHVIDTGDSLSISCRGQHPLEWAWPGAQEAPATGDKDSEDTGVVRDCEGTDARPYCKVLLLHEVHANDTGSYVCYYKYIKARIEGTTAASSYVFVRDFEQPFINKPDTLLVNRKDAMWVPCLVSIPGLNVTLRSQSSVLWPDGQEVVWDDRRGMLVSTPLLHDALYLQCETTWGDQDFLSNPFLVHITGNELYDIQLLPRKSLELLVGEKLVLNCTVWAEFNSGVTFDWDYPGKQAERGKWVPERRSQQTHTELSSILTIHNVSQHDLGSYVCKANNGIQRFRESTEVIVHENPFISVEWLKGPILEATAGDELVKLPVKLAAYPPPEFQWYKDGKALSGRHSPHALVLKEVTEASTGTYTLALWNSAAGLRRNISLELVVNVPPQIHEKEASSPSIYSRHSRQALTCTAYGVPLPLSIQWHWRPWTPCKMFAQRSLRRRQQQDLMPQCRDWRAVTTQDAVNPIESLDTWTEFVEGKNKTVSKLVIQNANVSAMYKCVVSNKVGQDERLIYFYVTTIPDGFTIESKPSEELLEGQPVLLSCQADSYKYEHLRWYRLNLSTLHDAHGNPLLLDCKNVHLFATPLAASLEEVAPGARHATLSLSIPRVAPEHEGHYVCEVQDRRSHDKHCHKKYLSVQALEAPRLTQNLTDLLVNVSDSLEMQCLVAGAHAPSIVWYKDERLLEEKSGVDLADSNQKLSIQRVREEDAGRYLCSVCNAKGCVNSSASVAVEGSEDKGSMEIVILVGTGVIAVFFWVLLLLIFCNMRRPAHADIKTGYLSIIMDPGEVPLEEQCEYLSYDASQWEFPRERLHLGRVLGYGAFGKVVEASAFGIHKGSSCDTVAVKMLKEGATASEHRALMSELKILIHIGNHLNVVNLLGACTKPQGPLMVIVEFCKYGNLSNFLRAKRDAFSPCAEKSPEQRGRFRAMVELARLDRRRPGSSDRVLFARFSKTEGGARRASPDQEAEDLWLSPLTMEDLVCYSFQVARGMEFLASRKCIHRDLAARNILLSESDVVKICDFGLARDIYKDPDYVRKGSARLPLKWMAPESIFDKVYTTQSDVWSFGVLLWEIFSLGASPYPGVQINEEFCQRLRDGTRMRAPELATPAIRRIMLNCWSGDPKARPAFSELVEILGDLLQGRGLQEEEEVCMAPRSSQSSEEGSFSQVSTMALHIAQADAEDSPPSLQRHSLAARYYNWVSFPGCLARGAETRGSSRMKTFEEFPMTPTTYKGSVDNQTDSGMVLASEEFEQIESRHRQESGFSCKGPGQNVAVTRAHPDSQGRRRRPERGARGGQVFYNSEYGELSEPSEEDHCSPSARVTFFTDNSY
Protein kinase C eta type (Homo sapiens), sequence (P24723 whole entry): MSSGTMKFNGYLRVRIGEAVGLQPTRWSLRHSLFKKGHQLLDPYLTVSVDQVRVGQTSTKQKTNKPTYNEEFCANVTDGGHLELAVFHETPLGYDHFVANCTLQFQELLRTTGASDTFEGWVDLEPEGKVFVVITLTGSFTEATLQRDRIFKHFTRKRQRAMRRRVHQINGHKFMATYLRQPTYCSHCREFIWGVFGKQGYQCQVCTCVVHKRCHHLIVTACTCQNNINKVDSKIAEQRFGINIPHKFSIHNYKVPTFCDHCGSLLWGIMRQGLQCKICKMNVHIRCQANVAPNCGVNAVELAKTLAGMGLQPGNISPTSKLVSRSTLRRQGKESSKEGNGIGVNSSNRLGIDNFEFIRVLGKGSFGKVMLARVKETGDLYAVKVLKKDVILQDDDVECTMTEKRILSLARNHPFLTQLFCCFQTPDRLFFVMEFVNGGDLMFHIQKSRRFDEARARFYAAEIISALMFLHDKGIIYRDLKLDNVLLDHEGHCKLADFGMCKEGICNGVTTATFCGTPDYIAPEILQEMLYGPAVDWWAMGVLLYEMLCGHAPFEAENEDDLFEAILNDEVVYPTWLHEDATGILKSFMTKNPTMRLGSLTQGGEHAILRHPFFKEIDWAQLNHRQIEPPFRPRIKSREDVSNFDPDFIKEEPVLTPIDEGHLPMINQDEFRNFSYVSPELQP

On to `COc1cc2c(Oc3ccc(-c4nc5ccccc5s4)cc3)ncnc2cc1OCCCN1CCCC1`, for which the residual activity was determined as 145% in assay [1]; 122% in assay [2]; 97% in assay [3]; 81% in assay [4]; 111% in assay [5]. This compound also had an IC50 in assay [6] of 0.14 µM.
Regarding `COc1cc2c(Oc3ccc(-c4nc5ccccc5s4)cc3F)ncnc2cc1OCCCN1CCN(C)CC1`, the residual activity in assay [1] is 120%; in assay [2] it was 135%; in assay [3], 93%; in assay [4], 55%; in assay [5] it was 102%. Moreover, the half-maximal inhibitory concentration (IC50) in assay [6] was 0.19 µM.
In the case of `COc1cc2c(Oc3ccc(-c4nc5ccccc5s4)cc3)ncnc2cc1OCCCN1CCN(C)CC1`, the residual activity in assay [1] was 116%; in assay [2] it was 130%; in assay [3], 88%; in assay [4], 71%; in assay [5] it was 101%. This compound registered an IC50 in assay [6] of 0.121 µM.

The values above are taken from ChEMBL document CHEMBL1152560, “Substituted 2-arylbenzothiazoles as kinase inhibitors: hit-to-lead optimization” (Bioorg Med Chem, 2009).
